Experimental data from different studies.
Each line is one published result; the experiments were not run side by side.
Target: Mitogen-activated protein kinase kinase kinase 3 (MAP3K3, Homo sapiens, UniProt Q99759)
Sequence (Q99759 1-626, as in one of the studies): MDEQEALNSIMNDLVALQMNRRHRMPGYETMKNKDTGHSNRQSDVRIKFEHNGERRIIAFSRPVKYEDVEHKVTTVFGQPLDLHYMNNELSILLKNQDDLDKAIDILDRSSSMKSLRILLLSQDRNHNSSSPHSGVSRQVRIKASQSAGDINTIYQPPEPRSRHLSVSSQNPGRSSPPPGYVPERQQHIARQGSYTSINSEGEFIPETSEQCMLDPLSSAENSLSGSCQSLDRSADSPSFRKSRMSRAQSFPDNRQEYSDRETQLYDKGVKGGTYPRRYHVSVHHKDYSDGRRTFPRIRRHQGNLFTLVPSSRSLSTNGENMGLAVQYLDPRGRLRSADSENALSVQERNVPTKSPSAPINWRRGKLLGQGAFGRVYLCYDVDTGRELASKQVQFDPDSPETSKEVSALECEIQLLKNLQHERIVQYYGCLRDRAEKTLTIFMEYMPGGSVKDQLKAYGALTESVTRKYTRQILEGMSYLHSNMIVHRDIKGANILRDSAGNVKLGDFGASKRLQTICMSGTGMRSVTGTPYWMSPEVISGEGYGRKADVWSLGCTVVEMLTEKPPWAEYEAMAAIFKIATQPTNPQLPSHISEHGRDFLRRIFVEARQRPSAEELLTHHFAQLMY

SMILES | read-out | mode | technique | tested at | endpoint | value
Cc1nn(C)cc1-c1nc2c(N3CCN(Cc4ccc(Cl)cc4)CC3)c(Cl)cnc2[nH]1 | binding | – | competition with immobilised ligand | 1 µM | remaining binding | 91%
Cn1cc(-c2cccc(N3CCc4c(sc5c4CC(C)(C)C5)C3=O)c2CO)cc(Nc2ccncn2)c1=O | enzyme activity | inhibitor | – | 1 µM | inhibition | 3%
Nc1ncc(-c2nc(N3CCOCC3)nc(N3CCOCC3)n2)c(C(F)F)n1 | binding | – | competition with immobilised ligand | 10 µM | remaining binding | 72%
COc1ncccc1-c1cnn2ccc(N3CCN(C(=O)OC(C)C)CC3)nc12 | binding | – | competition with immobilised ligand | 1 µM | remaining binding | 100%
CC(C)(C)c1cc(C=C(C#N)C#N)cc(Br)c1O | enzyme activity | inhibitor | – | 0.5 µM | remaining activity | 118%
Cn1cncc1[C@@](O)(COc1ccc(C#N)cc1-c1ccc(OC(F)(F)F)cc1)c1ccc(C#N)cc1 | cell-free assay | – | competition with immobilised ligand | 1 µM | remaining binding | 81%
COCc1c(-c2cc3cc(C)cc(OC)c3s2)c2c(N)ncnn2c1CN1CCNC(=O)C1 | cell-free assay | – | competition with immobilised ligand | 1 µM | inhibition | 95.3%
O=c1[nH]c2ccccc2n1C1CCN(Cc2ccc(-c3[nH]c4cc5ncnc5cc4nc3-c3ccccc3)cc2)CC1 | cell-free assay | – | – | 0.5 µM | remaining signal | 101%
Cn1cc(-c2cc(F)cc(N3CCn4c(cc5c4CCCC5)C3=O)c2CO)cc(Nc2ccc(N3CCN(C4COC4)CC3)cn2)c1=O | enzyme activity | inhibitor | – | 0.1 µM | inhibition | 1%
